Measurements published in ChEMBL document CHEMBL6177937, “Design, synthesis, and biological evaluation of novel thiazole derivatives as PI3K/mTOR dual inhibitors” (RSC Med Chem, 2024).

Assays:
HCT-116 = experiment: Growth inhibition of human HCT-116 cells at 10 uM measured after 48 hrs by SRB assay relative to control; assay type: functional; details: read-out: GI
Method in brief: (§1)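 NCI screen: cells seeded at […] per well and preincubated 24 h (37°C, 5% CO2). Compound stocks in DMSO, tested at a single 10 μM. Exposure 48 h. Adherent cells fixed with cold TCA (10% final), suspension cells with 16% TCA. SRB stain read at 515 nm. Percent growth inhibition reported against time-zero and untreated controls.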

HT-29 = experiment: Growth inhibition of human HT-29 cells at 10 uM measured after 48 hrs by SRB assay relative to control; assay type: functional; details: HT-29, read-out: GI; method in brief: as §1
A549 = experiment: Growth inhibition of human A549 cells at 10 uM measured after 48 hrs by SRB assay relative to control; assay type: functional; details: A549, read-out: GI; method in brief: as §1
[1] = tested on: Panel NCI-60 (60 carcinoma cell lines); experiment: Antiproliferative activity against human NCI-60 cells assessed as growth inhibition at 10 uM measured after 48 hrs by SRB assay relative to control; assay type: functional; details: read-out: GI; method in brief: as §1
SW-620 = experiment: Growth inhibition of human SW620 cells at 10 uM measured after 48 hrs by SRB assay relative to control; assay type: functional; details: read-out: GI
Method in brief: (§2)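 Single-dose NCI screen at 10 μM: 48 h exposure at 37°C, 5% CO2; adherent cells fixed in cold TCA (final 10%), suspension cells in TCA (final 16%); SRB stain solubilized in 10 mM Trizma base, absorbance 515 nm; percent growth inhibition calculated relative to untreated control and time-zero plates.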

NCI-H460 = experiment: Growth inhibition of human NCI-H460 cells at 10 uM measured after 48 hrs by SRB assay relative to control; assay type: functional; details: NCI-H460, read-out: GI; method in brief: as §1
NCI-H322M = experiment: Growth inhibition of human NCI-H322M cells at 10 uM measured after 48 hrs by SRB assay relative to control; assay type: functional; details: read-out: GI; method in brief: as §1
MCF7 = experiment: Growth inhibition of human MCF7 cells at 10 uM measured after 48 hrs by SRB assay relative to control; assay type: functional; details: read-out: GI; method in brief: as §1
OVCAR-3 = experiment: Growth inhibition of human OVCAR-3 cells at 10 uM measured after 48 hrs by SRB assay relative to control; assay type: functional; details: OVCAR-3, read-out: GI; method in brief: as §1
RPMI-8226 = experiment: Growth inhibition of human RPMI-8226 cells at 10 uM measured after 48 hrs by SRB assay relative to control; assay type: functional; details: RPMI-8226, read-out: GI; method in brief: as §2
KM12 = experiment: Growth inhibition of human KM12 cells at 10 uM measured after 48 hrs by SRB assay relative to control; assay type: functional; details: KM12, read-out: GI; method in brief: as §1
UO-31 = experiment: Growth inhibition of human UO-31 cells at 10 uM measured after 48 hrs by SRB assay relative to control; assay type: functional; details: read-out: GI; method in brief: as §2
ACHN = experiment: Growth inhibition of human ACHN cells at 10 uM measured after 48 hrs by SRB assay relative to control; assay type: functional; details: read-out: GI; method in brief: as §1
RXF 393 = experiment: Growth inhibition of human RXF 393 cells at 10 uM measured after 48 hrs by SRB assay relative to control; assay type: functional; details: read-out: GI; method in brief: as §2
HL-60 = experiment: Cytotoxicity against human HL-60 cells assessed as reduction in cell viability measured after 24 hrs by MTT assay; assay type: functional, cell-based; details: HL-60, 24 h
Method in brief: (§3)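 MTT viability with 24 h incubation in 96-well plates. Five semi-log concentrations from 0.01 to 100 μM. Formazan absorbance read at 570 nm, with 690 nm background subtracted. Run in triplicate. IC50 obtained by sigmoidal dose-response fitting. Cells are leukemia HL-60(TB) and normal lymphocytes (PCS-800-017).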

[2] = Cytotoxicity against human PCS-800-017 cells assessed as reduction in cell viability measured after 24 hrs by MTT assay; assay type: toxicity, cell-based; method in brief: as §3

CCOc1cc(/C=N/Nc2nc(-c3ccc(Br)cc3)cs2)ccc1OCc1ccccc1
inhibition of growth at 10 µM (HCT-116): 70.9%
inhibition of growth at 10 µM (HT-29): 73.9%
inhibition of growth at 10 µM (A549): 76.4%
inhibition of growth at 10 µM [1]: 31.8%
inhibition of growth at 10 µM (SW-620): 76.1%
inhibition of growth at 10 µM (NCI-H460): 78.6%

Cc1c(/C=N/Nc2nc(-c3cccc([N+](=O)[O-])c3)cs2)c(=O)n(-c2ccccc2)n1C
inhibition of growth at 10 µM [1]: 16.2%

COc1cc(/C=N/Nc2nc(-c3cccc([N+](=O)[O-])c3)cs2)ccc1OCc1ccccc1
inhibition of growth at 10 µM [1]: 28.8%

O=[N+]([O-])c1cccc(-c2csc(N/N=C/c3ccc4c(c3)OCO4)n2)c1
inhibition of growth at 10 µM [1]: 18.2%

O=[N+]([O-])c1cc(/C=N/Nc2nc(-c3ccccc3)cs2)ccc1Cl
inhibition of growth at 10 µM (NCI-H322M): 83.1%
inhibition of growth at 10 µM (MCF7): 89.9%
inhibition of growth at 10 µM (OVCAR-3): 96.2%
inhibition of growth at 10 µM (RPMI-8226): 85.1%
inhibition of growth at 10 µM [1]: 21.5%
inhibition of growth at 10 µM (KM12): 86.6%

CCOc1cc(/C=N/Nc2nc(-c3ccccc3)cs2)ccc1OCc1ccccc1
inhibition of growth at 10 µM (UO-31): 48.1%
inhibition of growth at 10 µM [1]: 14.5%

C(=N\Nc1nc(-c2ccccc2)cs1)/c1ccc(OCc2ccccc2)cc1
inhibition of growth at 10 µM (ACHN): 79.8%
inhibition of growth at 10 µM [1]: 13.1%

COc1cc(/C=N/Nc2nc(-c3ccc(Cl)cc3)cs2)ccc1OCc1ccccc1
inhibition of growth at 10 µM (MCF7): 45%
inhibition of growth at 10 µM [1]: 16.5%

CCOc1cc(/C=N/Nc2nc(-c3ccc(Cl)cc3)cs2)ccc1OCc1ccccc1
inhibition of growth at 10 µM (HCT-116): 87.5%
inhibition of growth at 10 µM (A549): 87.4%
inhibition of growth at 10 µM [1]: 37.1%
inhibition of growth at 10 µM (SW-620): 76.2%
inhibition of growth at 10 µM (NCI-H460): 88.8%

CCOc1cc(/C=N/Nc2nc(-c3ccccc3)cs2)ccc1O
inhibition of growth at 10 µM [1]: 36.9%

COc1cc(/C=N/Nc2nc(-c3ccccc3)cs2)ccc1OCc1ccccc1
inhibition of growth at 10 µM [1]: 19.1%

O=[N+]([O-])c1cccc(-c2csc(N/N=C/c3ccc(Cl)c([N+](=O)[O-])c3)n2)c1
inhibition of growth at 10 µM [1]: 36%

CCOc1cc(/C=N/Nc2nc(-c3cccc([N+](=O)[O-])c3)cs2)ccc1OCc1ccccc1
inhibition of growth at 10 µM [1]: 23.9%
inhibition of growth at 10 µM (RXF 393): 79.2%

Cc1c(/C=N/Nc2nc(-c3ccc(Br)cc3)cs2)c(=O)n(-c2ccccc2)n1C
inhibition of growth at 10 µM [1]: 9.82%

O=[N+]([O-])c1cccc(-c2csc(N/N=C/c3ccc(OCc4ccccc4)cc3)n2)c1
inhibition of growth at 10 µM [1]: 18.5%

COc1cccc2c1C(=O)c1c(O)c3c(c(O)c1C2=O)C[C@@](O)(C(=O)CO)C[C@@H]3O[C@H]1C[C@H](N)[C@H](O)[C@H](C)O1 [DOXORUBICIN]
IC50 (HL-60): 0.45 µM
IC50 at 24 h [2]: 12.5 µM
